Tests used:
[1] = target: T1, Indoleamine 2,3-dioxygenase 1 (Homo sapiens, UniProt P14902); experiment: Inhibition of IDO1 (unknown origin) assessed as reduction in N'-formlylkynurenine formation at 1 uM using D-Tryptophan as substrate in presence of ascorbate and methylene blue relative to control
Target sequence in this assay (P14902 whole entry, looked up): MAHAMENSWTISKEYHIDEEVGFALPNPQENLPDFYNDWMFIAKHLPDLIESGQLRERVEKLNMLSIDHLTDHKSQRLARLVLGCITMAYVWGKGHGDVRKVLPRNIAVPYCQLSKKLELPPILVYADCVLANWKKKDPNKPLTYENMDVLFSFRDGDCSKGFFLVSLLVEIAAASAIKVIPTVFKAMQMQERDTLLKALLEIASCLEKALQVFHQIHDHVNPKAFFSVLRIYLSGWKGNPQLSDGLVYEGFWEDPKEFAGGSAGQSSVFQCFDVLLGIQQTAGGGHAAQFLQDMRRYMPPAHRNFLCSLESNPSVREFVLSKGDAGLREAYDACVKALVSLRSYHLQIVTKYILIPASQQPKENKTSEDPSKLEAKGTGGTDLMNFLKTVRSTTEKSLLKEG

[2] = target: T2, Tryptophan 2,3-dioxygenase (Homo sapiens, UniProt P48775); experiment: Inhibition of recombinant TDO (unknown origin) assessed as reduction in N-formylkynurenine formation using L-Tryptophan as substrate after 75 mins by UV absorption method
Outline: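 Recombinant TDO reaction at room temperature in TDO assay buffer with 200 μM L-tryptophan and inhibitor, incubated 75 min; N-formylkynurenine measured by UV absorbance at 321 nm. Blank used buffer in place of enzyme. IC50 from nonlinear regression with normalized dose-response fit.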
Target sequence in this assay (P48775 whole entry): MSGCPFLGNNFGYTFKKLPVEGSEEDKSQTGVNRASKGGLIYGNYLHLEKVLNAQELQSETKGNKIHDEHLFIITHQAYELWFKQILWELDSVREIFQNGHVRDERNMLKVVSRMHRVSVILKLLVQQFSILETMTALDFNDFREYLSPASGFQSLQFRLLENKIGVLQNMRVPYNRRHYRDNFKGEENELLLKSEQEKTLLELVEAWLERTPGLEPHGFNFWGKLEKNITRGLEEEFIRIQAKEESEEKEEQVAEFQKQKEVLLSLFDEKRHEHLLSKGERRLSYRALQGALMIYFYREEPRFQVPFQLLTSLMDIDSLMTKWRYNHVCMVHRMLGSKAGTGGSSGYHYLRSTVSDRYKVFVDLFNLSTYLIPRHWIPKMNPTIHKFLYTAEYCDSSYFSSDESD

[3] = target: T1, Indoleamine 2,3-dioxygenase 1; experiment: Inhibition of IDO1 (unknown origin) assessed as reduction in N'-formlylkynurenine formation using D-Tryptophan as substrate in presence of ascorbate and methylene blue; details: in the assay text read “ascorbate” for “aspartate”
Outline: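 Room-temperature reaction: 20 nM IDO, 2 mM D-Trp, 20 mM ascorbate, 3.5 μM methylene blue, 0.2 mg/mL catalase in 50 mM potassium phosphate pH 6.5. Initial rates tracked continuously by absorbance rise at 321 nm (N'-formylkynurenine); IC50 by nonlinear regression, normalized dose-response fit.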
Target sequence in this assay (P14902 whole entry): as the sequence (P14902 whole entry, looked up) above

[4] = target: T1, Indoleamine 2,3-dioxygenase 1; experiment: Inhibition of IFN-gamma-stimulated IDO1 in human HeLa cells at 1 uM after 24 hrs by Ehrlich's reagent based assay relative to control; type: cell-based
Outline: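 IFN-γ (100 ng/mL, 24 h) induction of IDO1 in HeLa cells plated at 40,000/well after 24 h adherence; inhibitor in DMSO, 24 h incubation. Reaction ended with 30% TCA, heated 30 min at 50 °C, centrifuged, supernatant reacted with Ehrlich reagent 10 min at room temperature; read at 490 nm.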
Target sequence in this assay (P14902 whole entry, looked up): as above

[5] = target: T1, Indoleamine 2,3-dioxygenase 1; experiment: Inhibition of IFN-gamma-stimulated IDO1 in human HeLa cells after 24 hrs by Ehrlich's reagent based assay; type: cell-based
Outline: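 HeLa cells (40,000/well) adhered 24 h, stimulated with 100 ng/mL human recombinant IFN-γ for 24 h, then given inhibitor in DMSO from 10 μM top dose, 3-fold dilutions to 0.1 μM, for 24 h. Stopped with 30% TCA, 30 min at 50 °C, centrifuged; supernatant mixed with Ehrlich reagent 10 min at room temperature, absorbance at 490 nm.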
Target sequence in this assay (P14902 whole entry): as the sequence (P14902 whole entry, looked up) above

[6] = target: T2, Tryptophan 2,3-dioxygenase; experiment: Inhibition of recombinant TDO (unknown origin) assessed as reduction in N-formylkynurenine formation at 10 uM using L-Tryptophan as substrate after 75 mins by UV absorption method relative to control
Outline: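 Room-temperature UV assay: recombinant TDO with 200 μM L-tryptophan in TDO assay buffer plus inhibitor, 75 min incubation, then absorbance at 321 nm for N-formylkynurenine. Buffer substituted for TDO as blank.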
Target sequence in this assay (P48775 whole entry, looked up): as the sequence (P48775 whole entry) above

[7] = test system: HEK-293T; experiment: Cytotoxicity against HEK293T cells after 48 hrs by MTT assay; type: cell-based; details: Homo sapiens
Outline: (§1)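 Cells seeded at 3-4 × 10^3 per well and incubated overnight, then exposed to compounds added from 10 mM DMSO stock for 48 h; 1% DMSO as negative control.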

[8] = test system: HeLa; experiment: Cytotoxicity against human HeLa cells after 48 hrs by MTT assay; type: functional, cell-based
Outline: as §1

[9] = test system: MCF7; experiment: Cytotoxicity against human MCF7 cells after 48 hrs by MTT assay; type: functional, cell-based; details: MCF7, 48 h
Outline: as §1

SMILES	inhibition [1] [%]	IC50 [3] [nM]	inhibition [4] [%]	also measured
O=C1c2ncccc2C(=O)c2c1c(C(=O)Nc1cccc(Cl)c1)c1ccccn21	34			
O=C1c2cccnc2C(=O)c2c1c(Cc1ccccc1)c1ccccn21	34			
CCOC(=O)c1c2c(n3ccccc13)C(=O)c1ncccc1C2=O	35			
Cc1ccn2c3c(c(C(=O)O)c2c1)C(=O)c1ncccc1C3=O	54			
O=C1c2cccnc2C(=O)c2c1c(C(=O)Nc1ccccc1)c1ccccn21	68	361		IC50 [2]: 7.3 µM
O=C1c2cccnc2C(=O)c2c1c(C(=O)Nc1cccc(Cl)c1)c1ccccn21	29.5			
O=C(O)c1cccc(NC(=O)c2c3c(n4ccccc24)C(=O)c2cccnc2C3=O)c1	71.5	390		IC50 [2]: > 100 µM
O=C(O)c1cccc(NC(=O)c2c3c(n4ccccc24)C(=O)c2ncccc2C3=O)c1	74.5	148	9	IC50 [2]: 41.6 µM
Cc1ccccc1NC(=O)c1c2c(n3ccccc13)C(=O)c1cccnc1C2=O	64	134	38	IC50 [2]: > 100 µM; IC50 [5]: 2660 nM
CN(C)CCNC(=O)c1c2c(n3ccccc13)C(=O)c1cccc(O)c1C2=O	29			
O=C1c2ccccc2C(=O)c2c1c(C(=O)NCCCO)c1ccccn21	15			
COc1ccn2c3c(c(C(=O)O)c2c1)C(=O)c1cccnc1C3=O	69	299		
Cc1ccn2c3c(c(C(=O)O)c2c1)C(=O)c1cccnc1C3=O	70	394		
CCOC(=O)c1c2c(n3ccccc13)C(=O)c1ccccc1C2=O	68	332		
CN(C)CCNC(=O)c1c2c(n3ccccc13)C(=O)c1ccccc1C2=O	27			
O=C1c2ccccc2C(=O)c2c1c(C(=O)NCCO)c1ccccn21	22			
O=C1c2cccnc2C(=O)c2c1c(C(=O)O)c1cc(I)ccn21	67	117	12	
COC(=O)c1c2c(n3ccccc13)C(=O)c1ncccc1C2=O	65	438		
CCOC(=O)c1c2c(n3ccccc13)C(=O)c1cccnc1C2=O	61	977		inhibition [6]: 14%
COc1cccc2c1C(=O)c1c(O)c3c(c(O)c1C2=O)C[C@@](O)(C(=O)CO)C[C@@H]3O[C@H]1C[C@H](N)[C@H](O)[C@H](C)O1 [DOXORUBICIN]				IC50 [7]: 1130 nM; IC50 [8]: 660 nM

SMILES	inhibition [1] [%]	IC50 [3] [nM]	inhibition [4] [%]	also measured
O=C1c2ncccc2C(=O)c2c1c(C(=O)O)c1ccccn21	58	1190		
NC(=S)NNC(=O)c1c2c(n3ccccc13)C(=O)c1ncccc1C2=O	74.5	23	22	IC50 [7]: > 20000 nM; IC50 [2]: 1.2 µM; IC50 [8]: > 20000 nM; IC50 [9]: > 20 µM
O=C1c2ccccc2C(=O)c2c1c(C(=O)O)c1ccccn21	61	714		
COc1ccn2c3c(c(C(=O)O)c2c1)C(=O)c1ncccc1C3=O	47			
NS(=O)(=O)NCCNC1=NON/C1=C(/NO)Nc1ccc(F)c(Br)c1		73	96	IC50 [5]: 7 nM
O=C1c2ncccc2C(=O)c2c1c(C(=O)Nc1ccccc1)c1ccccn21	62	119	25	IC50 [2]: > 100 µM
CC(C)OC(=O)c1c2c(n3ccccc13)C(=O)c1ccccc1C2=O	13			
O=C1c2cccnc2C(=O)c2c1c(C(=O)O)c1ccccn21	70	288		inhibition [6]: 28%
O=C1c2ncccc2C(=O)c2c1c(Cc1ccccc1)c1ccccn21	56			
COC(=O)c1c2c(n3ccccc13)C(=O)c1ccccc1C2=O	77	156	24	inhibition [6]: 40%
CN(C)CCNC(=O)c1c2c(n3ccccc13)C(=O)c1ncccc1C2=O	78	127	43	IC50 [2]: 3.35 µM; IC50 [5]: 738 nM; inhibition [6]: 91%
Cc1ccccc1NC(=O)c1c2c(n3ccccc13)C(=O)c1ncccc1C2=O	74	427		IC50 [2]: > 100 µM
CN(C)CCCNC(=O)c1c2c(n3ccccc13)C(=O)c1ccccc1C2=O	24			
COC(=O)c1c2c(n3ccccc13)C(=O)c1cccnc1C2=O	69	448		
CSc1ccn2c3c(c(C(=O)NCCN(C)C)c2c1)C(=O)c1ncccc1C3=O	80.5	39	77	IC50 [5]: 372 nM
CSc1ccn2c3c(c(C(=O)NCCN(C)C)c2c1)C(=O)c1cccnc1C3=O	72.5	50	42	IC50 [5]: 1080 nM
COC(=O)c1c2c(n3ccccc13)C(=O)c1cccc(O)c1C2=O	77	87	12	
O=C1c2c(O)cccc2C(=O)c2c1c(C(=O)O)c1ccccn21	60			
CN(C)CCNC(=O)c1c2c(n3ccccc13)C(=O)c1cccnc1C2=O	77	188	81	IC50 [2]: 7.15 µM; IC50 [5]: 1240 nM; inhibition [6]: 88%
O=C1c2ncccc2C(=O)c2c1c(C(=O)O)c1cc(I)ccn21	67	420		
